Assay results published in ChEMBL document CHEMBL1138259, “Novel fluorinated derivatives of the broad-spectrum MMP inhibitors N-hydroxy-2(R)-[[(4-methoxyphenyl)sulfonyl](benzyl)- and (3-picolyl)-amino]-3-methyl-butanamide as potential tools for the molecular imaging of activated MMPs with PET” (J Med Chem, 2007).

How the values were obtained:
[1] = target: 72 kDa type IV collagenase (Homo sapiens, UniProt P08253); test: Inhibition of MMP2
Neutrophil collagenase = Neutrophil collagenase (Homo sapiens, UniProt P22894); test: Inhibition of MMP8
Collagenase 3 = Collagenase 3 (Homo sapiens, UniProt P45452)
[2] = target: Matrix metalloproteinase-9 (Homo sapiens, UniProt P14780); test: Inhibition of MMP9
[3] = Stability in C57BL/6 mouse plasma at 13 to 38 MBq.kg^-1 after 20 mins; type: ADME, organism-based; conditions: read-out: Stability
How it was run: (§1)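 Adult C57BL/6 mice (male and female, 25-30 g) received an ¹⁸F-radiotracer bolus in the tail vein and were killed with i.v. pentobarbitone at 2.5 or 20 min. Blood was drawn by cardiac puncture and plasma separated. Plasma from 2-3 mice (2.5 min) or 4 mice (20 min) was pooled and deproteinized with ice-cold acetonitrile. Supernatant was spiked with unlabeled reference and run on radio-HPLC to give the fraction of intact tracer versus metabolites.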

[4] = Stability in C57BL/6 mouse plasma at 13 to 38 MBq.kg^-1 after 2.5 mins; type: ADME, organism-based; conditions: read-out: Stability; how it was run: as §1
[5] = Lipophilicity, log D of the compound; type: physicochemical; conditions: octanol/water
How it was run: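 Shake-flask partition of ¹⁸F-radioligand between 1-octanol and 0.02 M phosphate buffer, pH 7.4. Both layers gamma-counted with decay back-correction. log D taken as log of cpm/mL octanol over cpm/mL buffer. Four repeats, reported as mean ± SD.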

Chain of Matrix metalloproteinase-9 (P14780 whole entry): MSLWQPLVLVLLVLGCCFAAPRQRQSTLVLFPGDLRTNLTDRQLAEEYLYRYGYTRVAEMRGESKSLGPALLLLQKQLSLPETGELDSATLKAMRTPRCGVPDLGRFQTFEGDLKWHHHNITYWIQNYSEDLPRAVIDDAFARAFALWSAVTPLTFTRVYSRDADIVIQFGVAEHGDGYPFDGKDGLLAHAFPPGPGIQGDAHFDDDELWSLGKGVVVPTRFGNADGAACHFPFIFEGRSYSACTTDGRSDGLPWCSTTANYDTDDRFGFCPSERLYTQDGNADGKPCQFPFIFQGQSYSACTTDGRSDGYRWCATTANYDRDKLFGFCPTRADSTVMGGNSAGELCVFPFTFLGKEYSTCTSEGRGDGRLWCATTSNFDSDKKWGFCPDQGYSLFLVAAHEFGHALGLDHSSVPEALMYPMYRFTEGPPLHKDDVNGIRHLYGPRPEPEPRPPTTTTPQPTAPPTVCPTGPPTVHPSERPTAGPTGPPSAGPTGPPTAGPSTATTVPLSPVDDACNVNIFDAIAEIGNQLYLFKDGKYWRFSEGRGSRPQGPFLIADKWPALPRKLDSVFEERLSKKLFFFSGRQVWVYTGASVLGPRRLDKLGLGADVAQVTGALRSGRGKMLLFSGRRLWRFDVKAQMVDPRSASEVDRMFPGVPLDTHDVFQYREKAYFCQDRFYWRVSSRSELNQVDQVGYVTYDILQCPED
Chain of 72 kDa type IV collagenase (P08253 whole entry): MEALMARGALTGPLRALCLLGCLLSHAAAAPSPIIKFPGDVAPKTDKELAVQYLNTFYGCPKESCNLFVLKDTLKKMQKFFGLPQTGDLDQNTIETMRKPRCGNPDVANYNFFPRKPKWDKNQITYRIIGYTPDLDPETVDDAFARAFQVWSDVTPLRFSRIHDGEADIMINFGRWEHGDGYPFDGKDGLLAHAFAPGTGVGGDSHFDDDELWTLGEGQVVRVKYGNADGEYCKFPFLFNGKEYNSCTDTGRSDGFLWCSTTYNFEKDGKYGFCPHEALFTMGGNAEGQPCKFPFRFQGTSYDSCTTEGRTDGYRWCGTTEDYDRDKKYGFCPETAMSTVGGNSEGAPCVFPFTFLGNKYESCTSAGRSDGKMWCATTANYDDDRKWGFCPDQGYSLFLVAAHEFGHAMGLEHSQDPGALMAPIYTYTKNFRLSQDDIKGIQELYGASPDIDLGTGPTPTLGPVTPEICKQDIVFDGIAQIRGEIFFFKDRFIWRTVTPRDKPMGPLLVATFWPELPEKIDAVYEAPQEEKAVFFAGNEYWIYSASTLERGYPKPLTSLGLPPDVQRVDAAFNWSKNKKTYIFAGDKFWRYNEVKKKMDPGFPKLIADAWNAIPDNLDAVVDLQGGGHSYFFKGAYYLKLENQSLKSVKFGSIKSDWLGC
Chain of Neutrophil collagenase (P22894 whole entry): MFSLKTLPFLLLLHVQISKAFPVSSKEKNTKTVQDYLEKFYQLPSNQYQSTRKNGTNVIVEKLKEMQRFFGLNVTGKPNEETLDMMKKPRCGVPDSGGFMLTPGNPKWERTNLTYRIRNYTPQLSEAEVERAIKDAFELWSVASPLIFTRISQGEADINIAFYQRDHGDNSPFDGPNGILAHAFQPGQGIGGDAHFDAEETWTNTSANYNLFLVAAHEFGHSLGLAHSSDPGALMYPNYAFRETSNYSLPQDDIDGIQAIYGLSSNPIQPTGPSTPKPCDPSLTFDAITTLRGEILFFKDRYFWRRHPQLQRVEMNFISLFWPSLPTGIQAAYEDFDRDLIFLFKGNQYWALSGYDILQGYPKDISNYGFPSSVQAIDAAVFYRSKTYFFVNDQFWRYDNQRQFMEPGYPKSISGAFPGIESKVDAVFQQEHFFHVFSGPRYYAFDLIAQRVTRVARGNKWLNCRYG

COc1ccc(S(=O)(=O)N(Cc2ccc(F)nc2)[C@@H](C(=O)NO)C(C)C)cc1
IC50 [1]: 8 nM | IC50 (Neutrophil collagenase): 0.9 nM | IC50 (Collagenase 3): 0.9 nM | IC50 [2]: 0.5 nM

COc1ccc(S(=O)(=O)N(Cc2ccc(F)nc2)[C@@H](C(=O)O)C(C)C)cc1
IC50 [1]: 35000 nM | IC50 (Neutrophil collagenase): 22000 nM | IC50 (Collagenase 3): 30000 nM | IC50 [2]: 9820 nM

CC(C)[C@H](C(=O)NO)N(Cc1ccccc1)S(=O)(=O)c1ccc(N(C)C)cc1
IC50 [1]: 335 nM | IC50 (Neutrophil collagenase): 105 nM | IC50 (Collagenase 3): 10 nM | IC50 [2]: 614 nM

CC(C)[C@H](C(=O)O)N(Cc1ccccc1)S(=O)(=O)c1ccc(N(C)C)cc1
IC50 [1]: 41000 nM | IC50 (Neutrophil collagenase): 14000 nM | IC50 (Collagenase 3): 14000 nM | IC50 [2]: 15000 nM

CC(C)[C@H](C(=O)NO)N(Cc1ccccc1)S(=O)(=O)c1ccc(OCC[18F])cc1
remaining at 20 min [3]: 37% | remaining at 2.5 min [4]: 86% | logD [5]: 2.02

CC(C)[C@H](C(=O)NO)N(Cc1cccnc1)S(=O)(=O)c1ccc(OCC[18F])cc1
remaining at 20 min [3]: 53% | logD [5]: 1.34

CC(C)[C@H](C(=O)O)N(Cc1ccccc1)S(=O)(=O)c1ccc(OCCI)cc1
IC50 [1]: 207 nM | IC50 [2]: 1350 nM

COc1ccc(S(=O)(=O)N(Cc2cccnc2F)[C@@H](C(=O)NO)C(C)C)cc1
IC50 [1]: 19 nM | IC50 (Neutrophil collagenase): 18 nM | IC50 (Collagenase 3): 50 nM | IC50 [2]: 51 nM

CC(C)[C@H](C(=O)NO)N(Cc1cccnc1)S(=O)(=O)c1ccc([N+](=O)[O-])cc1
IC50 [1]: 756 nM | IC50 (Neutrophil collagenase): 14 nM | IC50 (Collagenase 3): 10 nM | IC50 [2]: 5150 nM

CC(C)[C@H](C(=O)O)N(Cc1ccccc1)S(=O)(=O)c1ccc(OCCF)cc1
IC50 [1]: 5590 nM | IC50 (Neutrophil collagenase): 2460 nM | IC50 (Collagenase 3): > 100000 nM | IC50 [2]: 1300 nM

CC(C)[C@H](C(=O)NO)N(Cc1cccnc1)S(=O)(=O)c1ccc(F)cc1
IC50 [1]: 120 nM | IC50 (Neutrophil collagenase): 228 nM | IC50 (Collagenase 3): 527 nM | IC50 [2]: 414 nM

CC(C)[C@H](C(=O)NO)N(Cc1cccnc1)S(=O)(=O)c1ccc(N(C)C)cc1
IC50 [1]: 992 nM | IC50 (Neutrophil collagenase): 1200 nM | IC50 (Collagenase 3): 1340 nM | IC50 [2]: 1330 nM

CC(C)[C@H](C(=O)NO)N(Cc1ccccc1)S(=O)(=O)c1ccc(OCCI)cc1
IC50 [1]: 22 nM | IC50 (Neutrophil collagenase): 3 nM | IC50 (Collagenase 3): 10 nM | IC50 [2]: 69 nM

CC(C)[C@H](C(=O)NO)N(Cc1cccnc1)S(=O)(=O)c1ccc(OCCF)cc1
IC50 [1]: 3 nM | IC50 (Neutrophil collagenase): 2 nM | IC50 (Collagenase 3): 0.8 nM | IC50 [2]: 7 nM

COc1ccc(S(=O)(=O)N(Cc2cccnc2Br)[C@@H](C(=O)NO)C(C)C)cc1
IC50 [1]: 30 nM | IC50 (Neutrophil collagenase): 75 nM | IC50 (Collagenase 3): 59 nM | IC50 [2]: 103 nM

COc1ccc(S(=O)(=O)N(Cc2cccnc2Br)[C@@H](C(=O)O)C(C)C)cc1
IC50 [1]: 9110 nM | IC50 (Neutrophil collagenase): 7480 nM | IC50 (Collagenase 3): 34000 nM | IC50 [2]: 35000 nM

CC(C)[C@H](C(=O)O)N(Cc1cccnc1)S(=O)(=O)c1ccc(F)cc1
IC50 [1]: > 100000 nM | IC50 (Neutrophil collagenase): 71000 nM | IC50 (Collagenase 3): > 100000 nM | IC50 [2]: > 100000 nM

CC(C)[C@H](C(=O)NO)N(Cc1ccccc1)S(=O)(=O)c1ccc(F)cc1
IC50 [1]: 239 nM | IC50 (Neutrophil collagenase): 12 nM | IC50 (Collagenase 3): 384 nM | IC50 [2]: 281 nM

CC(C)[C@H](C(=O)O)N(Cc1ccccc1)S(=O)(=O)c1ccc(F)cc1
IC50 [1]: 4350 nM | IC50 (Neutrophil collagenase): 754 nM | IC50 (Collagenase 3): 9140 nM | IC50 [2]: 821 nM

COc1ccc(S(=O)(=O)N(Cc2ccc(Br)nc2)[C@@H](C(=O)NO)C(C)C)cc1
IC50 [1]: 2 nM | IC50 (Neutrophil collagenase): 20 nM | IC50 (Collagenase 3): 24 nM | IC50 [2]: 23 nM

COc1ccc(S(=O)(=O)N(Cc2ccc(Br)nc2)[C@@H](C(=O)O)C(C)C)cc1
IC50 [1]: 6120 nM | IC50 (Neutrophil collagenase): 6760 nM | IC50 (Collagenase 3): 3260 nM | IC50 [2]: 6930 nM

COc1ccc(S(=O)(=O)N(Cc2cccnc2F)[C@@H](C(=O)O)C(C)C)cc1
IC50 [1]: 20000 nM | IC50 (Neutrophil collagenase): 78000 nM | IC50 (Collagenase 3): 41000 nM | IC50 [2]: 10000 nM

CC(C)[C@H](C(=O)NO)N(Cc1ccccc1)S(=O)(=O)c1ccc(OCCF)cc1
IC50 [1]: 4 nM | IC50 (Neutrophil collagenase): 2 nM | IC50 (Collagenase 3): 11 nM | IC50 [2]: 50 nM
